Columns and labels:
[1] = tested on: Litomosoides carinii; assay: Antifilarial activity against Litomosoides carinii infections in the Jird at dose 100 mg/kg administered subcutaneously; format: functional; details: route subcutaneous
In short: (§1)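 L. carinii-infected jirds were dosed. Survivors were killed 55–70 days after the first dose, and the pleural and peritoneal cavities were searched for adult worms. Live worms at autopsy were scored as a percentage relative to sham-dosed controls. Adult worm reduction above 60% was the activity criterion.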

[2] = tested on: Litomosoides carinii; assay: Antifilarial activity against Litomosoides carinii infections in the Jird at dose 100 mg/kg administered orally; format: functional; details: route oral; in short: as §1
[3] = tested on: Litomosoides carinii; assay: Antifilarial activity against Litomosoides carinii infections in the Jird at dose 25 mg/kg administered orally; format: functional; details: route oral; in short: as §1
[4] = tested on: Litomosoides carinii; assay: Antifilarial activity against Litomosoides carinii infections in the Jird at dose 3 mg/kg administered orally; format: functional; details: route oral; in short: as §1
[5] = tested on: Litomosoides carinii; assay: Antifilarial activity against Litomosoides carinii infections in the Jird at dose 25 mg/kg administered subcutaneously; format: functional; details: route subcutaneous; in short: as §1
[6] = tested on: Litomosoides carinii; assay: Antifilarial activity against Litomosoides carinii infections in the Jird at dose 0.5 mg/kg administered orally; format: functional; details: route oral; in short: as §1
[7] = tested on: Litomosoides carinii; assay: Antifilarial activity against Litomosoides carinii infections in the Jird at dose 50 mg/kg administered orally; format: functional; details: route oral; in short: as §1
[8] = tested on: Litomosoides carinii; assay: Antifilarial activity against Litomosoides carinii infections in the Jird at dose 12 mg/kg administered orally; format: functional; details: route oral; in short: as §1
[9] = Antifilarial activity against Litomosoides carinii infections in the Jird at dose 100 mg/kg administered subcutaneously; two or more animals died prematurely considered to be drug toxicity.; format: organism-based, Meriones unguiculatus; design: dose 100 mg/kg, route subcutaneous; details: gerbil, in vivo, sc
In short: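 Jirds infected with Litomosoides carinii. Surviving animals killed 55–70 days after first drug dose; pleural and peritoneal cavities searched for adult worms. Live worm count at autopsy scored as percentage relative to sham-dosed controls. Activity criterion: adult worm reduction exceeding 60%.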

CCN(CC)Cc1cc(Nc2cc(C(F)(F)F)nc(/N=C(\N)Nc3ccc(C(F)(F)F)cc3)n2)ccc1OCc1ccccc1
Reduction of live worms [1]: 100% | Reduction of live worms [2]: 100% | Reduction of live worms [3]: 100% | Reduction of live worms [4]: 0%

CCN(CC)Cc1cc(Nc2ccnc3cc(Cl)ccc23)ccc1O.Cl
Reduction of live worms [1]: 100% | Reduction of live worms [2]: 72% | Reduction of live worms [3]: 71% | Reduction of live worms [5]: 61%

CCN(CC)Cc1cc(Nc2cc(C(F)(F)F)nc(/N=C(\N)Nc3ccc(OC)cc3)n2)ccc1OC
Reduction of live worms [1]: 100% | Reduction of live worms [3]: 100% | Reduction of live worms [4]: 0%

CCN(CC)Cc1cc(Nc2cc(C(F)(F)F)nc(/N=C(\N)Nc3ccc(Cl)c(Cl)c3)n2)ccc1OC
Reduction of live worms [1]: 100% | Reduction of live worms [3]: 100% | Reduction of live worms [5]: 100% | Reduction of live worms [4]: 100%

CC(C)CNCc1cc(Nc2cc(C(F)(F)F)nc(/N=C(\N)Nc3ccc(Cl)c(Cl)c3)n2)ccc1O
Reduction of live worms [2]: 100% | Reduction of live worms [3]: 100% | Reduction of live worms [4]: 35%

CCN(CC)Cc1cc(Nc2cc(C(F)(F)F)nc(/N=C(\N)Nc3ccc(C(F)(F)F)cc3)n2)ccc1O
Reduction of live worms [1]: 100% | Reduction of live worms [2]: 100% | Reduction of live worms [3]: 100% | Reduction of live worms [4]: 98% | Reduction of live worms [6]: 22%

CCN(CC)Cc1cc(Nc2cc(C(F)(F)F)nc(/N=C(\N)Nc3ccc(OC)cc3)n2)ccc1O
Reduction of live worms [1]: 95% | Reduction of live worms [2]: 95% | Reduction of live worms [3]: 100% | Reduction of live worms [4]: 2%

CCN(C)Cc1cc(Nc2cc(C(F)(F)F)nc(/N=C(\N)Nc3ccc(Cl)c(Cl)c3)n2)ccc1O
Reduction of live worms [1]: 100% | Reduction of live worms [3]: 100% | Reduction of live worms [5]: 100% | Reduction of live worms [4]: 97% | Reduction of live worms [6]: 100%

COc1ccc(Nc2cc(C(F)(F)F)nc(/N=C(\N)Nc3ccccc3)n2)cc1CN1CCN(C)CC1
Reduction of live worms [2]: 100% | Reduction of live worms [3]: 95% | Reduction of live worms [4]: 5%

N/C(=N\c1ccc(Cl)cc1)Nc1nc(Nc2ccc(O)c(CN3CCCC3)c2)cc(C(F)(F)F)n1
Reduction of live worms [7]: 100% | Reduction of live worms [8]: 87%

CCN(CC)Cc1cc(Nc2cc(-c3ccccc3)nc(/N=C(\N)Nc3ccc(Cl)c(Cl)c3)n2)ccc1O
Reduction of live worms [1]: 53% | Reduction of live worms [2]: 47%

CCNCc1cc(Nc2cc(C(F)(F)F)nc(/N=C(\N)Nc3ccc(C(=O)c4ccccc4)cc3)n2)ccc1OC
Reduction of live worms [1]: 0%

CCN(CC)Cc1cc(Nc2cc(C(F)(F)F)nc(/N=C(\N)Nc3ccc(Cl)c(Cl)c3)n2)ccc1OCc1ccccc1
Reduction of live worms [2]: 100% | Reduction of live worms [3]: 100% | Reduction of live worms [4]: 52%

CCN(CC)Cc1cc(Nc2cc(C(F)(F)F)nc(/N=C(\N)Nc3ccc(C(=O)c4ccccc4)cc3)n2)ccc1OC
Reduction of live worms [1]: 19% | Reduction of live worms [2]: 16%

CN1CCN(Cc2cc(Nc3cc(C(F)(F)F)nc(/N=C(\N)Nc4ccc(Cl)cc4)n3)ccc2O)CC1
Reduction of live worms [7]: 98% | Reduction of live worms [8]: 38%

CCNCc1cc(Nc2nc(/N=C(\N)Nc3ccc(Cl)c(Cl)c3)nc3c2CCCC3)ccc1OC
Animals dead [9]: > 2 | Reduction of live worms [5]: 69%

CCNCc1cc(Nc2cc(C(F)(F)F)nc(/N=C(\N)Nc3ccc(C(F)(F)F)cc3)n2)ccc1OC
Reduction of live worms [1]: 100% | Reduction of live worms [2]: 100% | Reduction of live worms [3]: 100% | Reduction of live worms [4]: 30%

CCN(CC)Cc1cc(Nc2cc(C(F)(F)F)nc(/N=C(\N)Nc3ccc(Oc4ccccc4)cc3)n2)ccc1OC
Reduction of live worms [1]: 0% | Animals dead [9]: > 2 | Reduction of live worms [3]: 27%

CCN(CC)Cc1cc(Nc2cc(C(F)(F)F)nc(/N=C(\N)Nc3ccc(Cl)cc3)n2)ccc1O
Reduction of live worms [7]: 100% | Reduction of live worms [8]: 100% | Reduction of live worms [4]: 100% | Reduction of live worms [6]: 100%

CCOC(=O)N1CCN(Cc2cc(Nc3cc(C(F)(F)F)nc(/N=C(\N)Nc4ccc(Cl)c(Cl)c4)n3)ccc2O)CC1
Reduction of live worms [1]: 31%

N/C(=N\c1ccc(Cl)c(Cl)c1)Nc1nc(Nc2ccc(O)c(CN3CCCC3)c2)cc(C(F)(F)F)n1
Reduction of live worms [2]: 100% | Reduction of live worms [3]: 100% | Reduction of live worms [4]: 59%

CCNCc1cc(Nc2cc(C(F)(F)F)nc(/N=C(\N)Nc3ccccc3)n2)ccc1OC
Reduction of live worms [1]: 96% | Reduction of live worms [3]: 33%

COc1ccc(Nc2cc(C(F)(F)F)nc(/N=C(\N)Nc3ccc(Cl)c(Cl)c3)n2)cc1CN(C)C
Reduction of live worms [1]: 100% | Reduction of live worms [2]: 100% | Animals dead [9]: > 2 | Reduction of live worms [3]: 100% | Reduction of live worms [4]: 100%

CCN(CC)Cc1cc(Nc2cc(C(F)(F)F)nc(/N=C(\N)Nc3ccc(Cl)cc3)n2)cc(-c2ccccc2)c1O
Reduction of live worms [1]: 35% | Reduction of live worms [2]: 88%

Reference: ChEMBL document CHEMBL1122281, “Synthesis and antifilarial activity of N-[4-[[4-alkoxy-3-[(dialkylamino)methyl]phenyl]amino]- 2-pyrimidinyl]-N'-phenylguanidines” (J Med Chem, 1983)
